JNK3 inh – JNK3 kinase activity inhibitors, primary screen, biochemical, human, purified enzyme | Mitogen-activated protein kinase 10 (Homo sapiens), P53779 | HTS | inhibition, % at 8 µM | hit rate 0.61% among 60,000; in the data active = inhibition above about 17%;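 note: 0% = DMSO and 100% = reference inhibitor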
PKA inh – inhibitors of human PKA kinase activity, primary screen, biochemical, ATP-depletion luminescence, Kemptide substrate. inhibition, % at 6 µM. PKA Kemptide phosphorylation, Kinase-Glo ATP luminescence. hit rate 0.1% among 65,000. cAMP-dependent protein kinase catalytic subunit alpha (Homo sapiens), P17612;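 active = inhibition above the screen-wide mean inhibition plus 3 SD, cut at about 21% in these data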
WNV protease inh – inhibitors of WNV NS2B-NS3 protease, primary screen, biochemical, fluorogenic substrate. Genome polyprotein (West Nile virus), P06935. fluorogenic substrate Ex360/Em465; active compounds read low. z-score (test concentration not listed). hit rate 0.18% among 65,000; in the data active = z-score below about -3
SF-1 act – activators of human SF-1, primary screen, cell-based, CHO-K1, Gal4-SF-1 LBD, luciferase luminescence. CHO-K1 Gal4-SF-1 LBD luciferase reporter; % increase over DMSO SF-1-specific signal. hit rate 1.9% among 65,000. AID 522, 2006. Steroidogenic factor 1 (Homo sapiens), Q13285. activation, % at 10 µM;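 active = activation above the mean activation of all tested compounds plus 3 SD, cut at about 50% in these data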
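Material: CHO-K1 cells with Gal4–hSF-1 LBD chimera plus Gal4-driven luciferase / Input: 4,000 CHO-K1 cells per well / Incubation: compound exposure 20 h at 37 °C / Signal: luminescence read 15 min after SteadyLite luciferase reagent, after room-temperature equilibration / Read-out: percent activation versus DMSO / Benchmarks: DMSO negative control and −SF1 background wells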
ROCK2 blocker – inhibitors of human ROCK2 kinase, primary screen, biochemical, high-throughput, luminescence | inhibition, % at 6 µM | AID 604, 2007 | hit rate 0.35% among 60,000 | purified ROCK2, Kinase-Glo ATP depletion luminescence;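 active = inhibition above the screen-wide mean inhibition plus 3 SD, cut at about 18% in these data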;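 note: plate controls were DMSO wells for no effect and Y-27632 control wells after no-enzyme background subtraction for full effect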
Target sequence (O75116 whole entry, looked up): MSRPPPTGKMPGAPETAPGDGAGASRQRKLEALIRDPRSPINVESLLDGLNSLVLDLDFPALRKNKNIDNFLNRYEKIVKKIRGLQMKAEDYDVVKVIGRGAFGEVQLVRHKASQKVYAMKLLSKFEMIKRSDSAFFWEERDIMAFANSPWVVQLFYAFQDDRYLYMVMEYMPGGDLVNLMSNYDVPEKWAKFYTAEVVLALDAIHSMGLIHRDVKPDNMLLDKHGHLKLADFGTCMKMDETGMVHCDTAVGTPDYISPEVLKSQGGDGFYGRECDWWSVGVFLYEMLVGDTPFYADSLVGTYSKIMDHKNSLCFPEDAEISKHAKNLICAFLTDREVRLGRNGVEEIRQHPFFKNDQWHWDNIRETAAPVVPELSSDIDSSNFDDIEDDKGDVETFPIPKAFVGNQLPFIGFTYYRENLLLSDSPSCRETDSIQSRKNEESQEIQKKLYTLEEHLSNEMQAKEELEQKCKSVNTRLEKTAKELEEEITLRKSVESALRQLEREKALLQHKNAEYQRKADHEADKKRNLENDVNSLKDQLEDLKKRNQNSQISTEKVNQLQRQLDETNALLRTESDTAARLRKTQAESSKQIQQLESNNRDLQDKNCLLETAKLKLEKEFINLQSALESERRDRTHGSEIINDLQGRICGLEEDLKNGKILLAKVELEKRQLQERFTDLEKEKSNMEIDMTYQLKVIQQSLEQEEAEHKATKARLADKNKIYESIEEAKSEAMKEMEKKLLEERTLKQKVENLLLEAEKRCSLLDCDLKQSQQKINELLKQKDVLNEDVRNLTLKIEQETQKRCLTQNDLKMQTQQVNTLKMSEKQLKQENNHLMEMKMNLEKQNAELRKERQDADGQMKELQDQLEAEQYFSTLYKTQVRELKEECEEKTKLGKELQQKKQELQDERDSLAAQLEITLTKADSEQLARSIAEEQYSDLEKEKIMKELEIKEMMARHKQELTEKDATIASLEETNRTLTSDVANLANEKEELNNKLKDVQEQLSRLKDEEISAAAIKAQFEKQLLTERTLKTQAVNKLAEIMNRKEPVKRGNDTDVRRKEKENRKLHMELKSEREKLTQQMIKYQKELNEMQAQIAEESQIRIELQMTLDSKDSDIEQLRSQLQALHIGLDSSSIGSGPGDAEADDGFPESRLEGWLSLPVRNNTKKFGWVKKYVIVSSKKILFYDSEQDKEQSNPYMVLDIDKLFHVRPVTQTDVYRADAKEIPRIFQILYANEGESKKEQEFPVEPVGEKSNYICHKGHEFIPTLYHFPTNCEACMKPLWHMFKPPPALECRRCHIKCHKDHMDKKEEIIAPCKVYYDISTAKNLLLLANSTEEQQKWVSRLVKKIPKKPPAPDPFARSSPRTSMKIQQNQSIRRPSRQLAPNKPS
RORa activator – activators of orphan receptor RORA, primary screen, cell-based, luminescence; CHO-K1 Gal4-RORA LBD luciferase reporter; percent increase over mock-subtracted basal signal; activation, % at 10 µM; hit rate 1.5% among 65,000;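 active = activation above the mean of all tested compounds plus 3 SD, cut at about 49% in these data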;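 note: 0% = DMSO-treated RORA cells and 100% = added signal equal to DMSO minus mock-transfected cells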
Numbers without * were called inactive; x = no result shown. Hits are enriched below; roughly 3.4% of the tested compounds scored in any of these assays.

SMILES	JNK3 inh	PKA inh	WNV protease inh	SF-1 act	ROCK2 blocker	RORa activator
CC1=C(C#N)c2nc(N)c(C#N)c(C)c2/C1=C\c1ccccc1	0	4	-1.1	-3	-2	-27
CCOC(=O)c1cnc2cc3c(cn2c1=O)CCCC3	-9	-5	-0.31	86*	-1	27
Oc1ccc(-c2nnc(SCC3CCCCC3)o2)cc1	9	6	0.98	64*	2	59*
Nn1c(SCC(=O)Nc2ccccc2F)nnc1-c1cccnc1	-3	6	-0.68	6	4	-10
CCCCc1ccc(-c2nc(-c3ccncc3)no2)cc1	x	6	2.9	48	x	59*
Cc1ccc(NC(=O)c2cc(C)on2)cc1	3	14	-0.18	60*	5	30
C=CCOc1cccc(C2C(C(=O)c3ccc(C)o3)=C(O)C(=O)N2c2nccs2)c1 (stereo not given)	x	-4	0.84	3	x	27
CCNc1nc(N)nc(Oc2ccc(C(=O)OC)cc2)n1	3	9	-0.43	44	4	56*
O=C(NCc1ccco1)c1cc(-c2ccccc2)on1	-7	-5	-0.71	32	1	38
CCc1noc2c1/C(=N\O)CC(c1ccccc1)C2 (stereo not given)	-2	2	-0.08	-3	2	19
Cc1nc(SCC(=O)N2CCN(c3ccccc3)CC2)c2c(=O)n(C)c(=O)n(C)c2n1	-2	-2	-0.5	-4	1	-16
CCOC(=O)c1ccc2ncc(C(=O)OCC)c(NCc3ccco3)c2c1	0	6	-0.38	11	7	15
COC(=O)C1CCN(C(=O)C2CCCCC2)CC1	-4	-2	-0.22	10	0	7
O=C(NCCc1ccccc1)c1noc2c1CCCCC2	1	3	-1.1	60*	5	48
Cc1noc(C)c1C(=O)OCC(=O)c1cc(C)n(Cc2ccccc2Cl)c1C	2	2	0.55	29	2	49*
O=C(NC1CC1)c1cc2c(s1)-c1ccccc1OC2	-6	0	9.1	18	2	32
CCCn1c(NC(=O)c2ccc(Cl)c(S(=O)(=O)N3CCCC3)c2)nc2ccccc21	7	15	2	-2	6	-17
CC1CCCN(C(=O)c2cc(F)c(F)cc2Cl)C1 (stereo not given)	4	3	-0.36	7	0	-26
Brc1ccc(-c2nc(-c3ccncc3)no2)o1	11	2	2	50*	-10	27
O=C(CN1CCOCC1)Nc1cccc(Cl)c1Cl	6	4	-0.1	-8	4	-8
CCOC(=O)N1CCN(C(=O)CCCOc2ccccc2)CC1	1	-1	-0.86	75*	0	38
C=CCn1c(-c2ccc(N)cc2)nc2ccccc21	-2	8	-1.3	57*	4	38
COC(=O)c1cccc(NC(=O)CSc2nnc(C)n2Cc2ccccc2)c1	-2	-8	0.14	-7	4	0
O=C(O)CC(NC(=O)COc1ccc(Cl)cc1Cl)C(=O)O (stereo not given)	-4	6	-1	-3	7	3
COc1ccc(C(C)=O)cc1COC(=O)c1c(C)noc1C	24*	2	1.8	-9	3	-5
SMILES	JNK3 inh	PKA inh	WNV protease inh	SF-1 act	ROCK2 blocker	RORa activator
O=C(Nc1nc2ccc(S(=O)(=O)N3CCCCC3)cc2s1)c1ccncc1	6	-1	-0.7	-1	0	15
N#Cc1nc(-c2cccs2)oc1NCc1ccc2c(c1)OCO2	6	0	-0.2	-4	-13	-18
Cn1c(SCc2ccccc2F)nnc1-c1cnccn1	3	5	-0.44	44	0	65*
COc1ccc(CC(=O)Nc2cc(C)ccn2)cc1	27*	5	0.15	20	4	20
O=C(O)c1cc2ccccc2n1-c1ccccc1	1	8	-0.81	-3	3	10
CN1C(=O)CC(N2CCN(c3ccc(Cl)c(Cl)c3)CC2)C1=O (stereo not given)	-9	3	-0.47	-13	2	-22
O=C(NCC1COc2ccccc2O1)c1ccccc1 (stereo not given)	8	7	1.7	52*	6	70*
CCSc1nnc(NC(=O)c2cc3c(s2)CCCC3)s1	-4	6	-0.07	52*	4	46
CC(C)Oc1ccc(NC(=O)Oc2ccccc2)cc1	-2	-3	-0.04	52*	0	39
CCOC(=O)N1CCN(C(=O)c2ccc3c(c2)sc2nc(-c4ccccc4)cn23)CC1	4	10	0.3	110*	2	62*
Cc1cccc(-n2ncc3c(NCc4ccccc4)ncnc32)c1	14	-5	-0.7	82*	-2	78*
Cc1cc(C)n2nc(SCC3COc4ccccc4O3)nc2n1 (stereo not given)	-1	0	0.11	55*	-2	29
Cc1cc(C(=O)Nc2nc3c(s2)CCCC3)cs1	5	-2	-0.13	3	-5	-22
COC(=O)C(C)n1cnc2c(cnn2-c2ccc(Cl)cc2)c1=O (stereo not given)	4	2	0.36	53*	1	47
N#Cc1sc2nc3c(c(-c4ccco4)c2c1N)CCCC3	17*	0	-0.59	-14	-1	-12
CCOC(=O)c1csc(NC(=O)CSc2nnnn2CC)n1	2	10	-0.51	2	4	8
CN(C(=O)c1ccccn1)c1nnc(-c2cnccn2)s1	1	13	1.4	70*	3	44
CCOC(=O)c1cccc2c1-c1ccccc1/C2=N/O	53*	5	0.31	-16	7	0
O/N=C/c1ccc(OCC(O)COc2ccc(/C=N/O)cc2)cc1	5	12	0.13	-1	15	-16
C=C(C)COc1ccc(-c2nc(N)ncc2-c2ccc(OC)cc2)c(O)c1	23*	6	-1.1	11	2	24
CCc1c(C(=O)O)[nH]c2ccc(Br)cc12	7	6	-0.32	-6	6	1
O=C(NC1CCCCCC1)c1ccc(N2CCCC2=O)cc1	2	4	0.58	54*	1	29
CCOC(=O)c1sc(NC(=O)c2ccc3ncsc3c2)nc1C	-2	-4	-0.67	76*	2	20
COc1cccc(NC(=O)COc2ccc(N3CC(C(=O)NCC(C)C)CC3=O)cc2)c1 (stereo not given)	13	9	-1.1	-7	4	-19
CCCOc1ccc2ccccc2c1/C=N/n1c(C)nnc1-n1nc(C)cc1C	0	6	-0.52	31	2	21
CCOC(=O)c1nn(-c2ccc3c(c2)CCN3C(C)=O)cc1O	x	4	-1.1	65*	x	58*
CC1C(O)=C(c2nc3ccccc3[nH]2)C(=N)N1c1ccccc1 (stereo not given)	-4	11	3.3	54*	5	26
